From ChEMBL document CHEMBL4020838, “The Discovery of ( S)-1-(6-(3-((4-(1-(Cyclopropanecarbonyl)piperidin-4-yl)-2-methylphenyl)amino)-2,3-dihydro-1 H-inden-4-yl)pyridin-2-yl)-5-methyl-1 H-pyrazole-4-carboxylic Acid, a Soluble Guanylate Cyclase Activator Specifically Designed for Topical Ocular Delivery as a Therapy for Glaucoma” (J Med Chem, 2018)
The source made the active and inactive calls. The calls are words filed in the database; no cut-off is given here.

Experiments:
[1] = Activation of HUVEC-derived soluble guanylate cyclase expressed in CHOK1 cells assessed as increase in cGMP production after 1 hr by HTRF assay; assay type: cell-based; settings: CHO-K1, 1 h
How it was run: (§1)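 High-throughput assay in Chinese hamster ovary cells expressing sGC. cGMP was measured across a dose range. EC50 and Emax (maximal cGMP produced) were taken from the dose-response curve.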

[2] = organism: Homo sapiens; experiment: Activation of HUVEC-derived soluble guanylate cyclase expressed in CHOK1 cells assessed as increase in cGMP production after 1 hr by HTRF assay relative to 1-{6-[5-chloro-2-({4-[trans-4-(trifluoromethyl)cyclohexyl]-benzyl}oxy)phenyl)pyridin-2-yl)-5-(trifluoromethyl)-1H-pyrazole-4-carboxylic acid; assay type: cell-based; how it was run: as §1
[3] = Activation of soluble guanylate cyclase in human GTM3 cells assessed as increase in cGMP production after 30 mins by fluorescence assay; assay type: cell-based; settings: Homo sapiens, GTM3, 0.5 h
How it was run: (§2)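 Immortalized glaucomatous trabecular meshwork (GTM-3) cells expressing endogenous levels of sGC were used. cGMP was read across a dose range. EC50 and Emax were derived from the dose-response curve.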

[4] = organism: Homo sapiens; experiment: Activation of soluble guanylate cyclase in human GTM3 cells assessed as increase in cGMP production after 30 mins by fluorescence assay relative to 1-{6-[5-chloro-2-({4-[trans-4-(trifluoromethyl)cyclohexyl]-benzyl}oxy)phenyl)pyridin-2-yl)-5-(trifluoromethyl)-1H-pyrazole-4-carboxylic acid; assay type: cell-based; how it was run: as §2
[5] = system: Cynomolgus monkey; experiment: Reduction of intraocular pressure in laser-induced ocular hypertensive cynomolgus monkey at 100 ug administered as single topical dose measured at 6 hr post dose relative to control; assay type: functional, Macaca fascicularis; design: scale not given: the % may be the effect or the level left
How it was run: (§3)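 Cynomolgus monkeys with laser-induced elevated IOP received one 30 μL topical ocular drop containing 100 μg of compound, formulated as a suspension. Percent IOP reduction was recorded at 6 h and at 24 h after dosing.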

[6] = system: Cynomolgus monkey; experiment: Reduction of intraocular pressure in laser-induced ocular hypertensive cynomolgus monkey at 100 ug administered as single topical dose measured at 24 hrs post dose relative to control; assay type: functional, Macaca fascicularis; design: scale not given: the % may be the effect or the level left; how it was run: as §3
[7] = system: Cynomolgus monkey; experiment: Toxicity in laser-induced ocular hypertensive cynomolgus monkey assessed as conjunctival hyperemia at 300 ug administered as single topical dose; design: species or system Macaca fascicularis; settings: in vivo, topical_or_ocular
How it was run: (§4)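 Cynomolgus monkeys with laser-induced elevated IOP received a single topical ocular dose of 300 μg in a 30 μL drop. IOP and ocular signs were observed after dosing.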

[8] = system: Cynomolgus monkey; experiment: Toxicity in laser-induced ocular hypertensive cynomolgus monkey assessed as ocular discharge at 300 ug administered as single topical dose; design: species or system Macaca fascicularis; settings: in vivo, topical_or_ocular; how it was run: as §4
[9] = system: Oryctolagus cuniculus; experiment: Toxicity in New Zealand albino rabbit assessed as conjunctival hyperemia at 300 ug administered as single topical dose measured up to 24 hrs post dose; settings: in vivo, topical_or_ocular
[10] = system: Oryctolagus cuniculus; experiment: Toxicity in New Zealand albino rabbit assessed as ocular discharge at 300 ug administered as single topical dose measured up to 24 hrs post dose; settings: in vivo, topical_or_ocular
[11] = system: Oryctolagus cuniculus; experiment: Toxicity in New Zealand albino rabbit eye up to 300 ug administered as single topical dose measured up to 24 hrs post dose; settings: in vivo, topical_or_ocular
[12] = system: Cynomolgus monkey; experiment: Reduction of intraocular pressure in laser-induced ocular hypertensive cynomolgus monkey at 300 ug administered as single topical dose; assay type: functional; settings: Macaca fascicularis; how it was run: as §4
[13] = system: Cynomolgus monkey; experiment: Toxicity in laser-induced ocular hypertensive cynomolgus monkey assessed as ocular irritation at 300 ug administered as single topical dose; design: species or system Macaca fascicularis; settings: in vivo, topical_or_ocular; how it was run: as §4

Compound	EC50 [1]	Emax [2]	EC50 [3]	Emax [4]	Activity [5]	Activity [6]	Activity [7]	Activity [8]	Activity [9]	Activity [10]	Activity [11]	Activity [12]	Activity [13]
CCC(=O)N1CCC(c2ccc(OCc3ccsc3-c3cccc(-n4ncc(C(=O)O)c4C(F)(F)F)n3)c(C)c2)CC1	5.5 nM	100%	370 nM	97%	17%	10%	Toxic	Toxic	Toxic	Toxic			
CCc1c(C)sc(-c2cccc(-n3ncc(C(=O)O)c3C(F)(F)F)n2)c1COc1ccc(C2CCN(C(=O)C3CC3)CC2)cc1C	1 nM	101%	12 nM	93%							Non-Toxic	Active	Toxic
